This sample holds only a part of the variants without activity.
B1: tRNA (parent)
chain: GUUCCGUUGGCGUAAUGGUAACGCGUCUCCCUCCUAAGGAGAAGACUGCGGGUUCGAGUCCCGUACGGAACG

Variants of: B1
Assay: yeast fitness relative to wild type (ratio to wild type); higher = fitter; tRNA-Arg(CCU), competitive growth, 37 C, YPD
Summary of the method: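 Gene amplicons from the start population and from each of six end populations were read by 100-nucleotide paired-end sequencing. Those end populations came from pooled Saccharomyces cerevisiae strains carrying tRNA-Arg(CCU) gene variants at the native locus, competed in YPD at 37°C for 24 hours. Fitness relative to wild type was worked out from changes in genotype frequencies. Genotypes needed ≥ 100 starting reads, and estimates < 0.5 were set to 0.5.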

Variant | yeast fitness
GUACGGCUGGCGUAAUGGUAACGCGUCUCCCUCCAAAGGUGAAGAGUGCGGGAUCGAGUCCCGUACGCAACG [U3A C5G U7C U35A A40U C46G U53A G68C] | ≤ 0.5
GUAUCGAUGGCGUAAUGGUAACGUGUCUCCCUCCUAAGGAGAAGACUGCGGGUUCGAGUCCCGUACGGAGCG [U3A C4U U7A C24U A70G] | ≤ 0.5
GUAUCGAUGGCGUAAUGGUAACGUGUCUCCCUCCUAAGGAGAAGACUGCGGGUUCGAGUCCCGUACGGAUCG [U3A C4U U7A C24U A70U] | ≤ 0.5
GUAGCGUUGGCGUAAUGGUAACGCGUCUCCCUCCUAAGGAGAAGACUGCGGGUUCGAGUCCCGUACGGAACG [U3A C4G] | 0.792
GUAUCGUUGGCGUAAUGGUAACGCGUCUCCCUCCUAAGGAGAAGACUGCGGGUUCGAGUCCCGUACGGAACG [U3A C4U] | 0.874
GUACCGUUGGCGUAAUGGUAACGGGUCUCCUUCCUAAGGAGAAGACUGCGGCUUCGAGUCCCGUACGGAACG [U3A C24G C31U G52C] | ≤ 0.5
GUAUCGUUGGCGUAAUGGUAACGCCUCUCCCUCCUAAGGAGAAGACUGCGGGUUCGAGUCCCGUACGGAACG [U3A C4U G25C] | ≤ 0.5
GUACCGUUGGCGUAAUGGUAACGGGUCUACCUCCUAAGGAGAAGACUGCCGGUUCGCGUCCCGUACGGAACG [U3A C24G C29A G50C A57C] | ≤ 0.5
GUACCGUUGGCGUAAUGGUAAUGCGUCUCCCUCCUAAGAAGAAGACUGCGGGUUCGAGUCCCGUAUGGAACG [U3A C22U G39A C66U] | 0.576
GUACCGUUGGCGUAAUGGUAAUGCGUCUCCCUCCUAAGAAGAAGACUGCGGGUUCGAGUCCCGUACGGAACG [U3A C22U G39A] | ≤ 0.5
GUACCGUUGGGGUAAUGGUAACGCGUCUCCGUCCUAAGGAGAAGACUGCGGGUUCGAGUCCCGUGCGGAACG [U3A C11G C31G A65G] | ≤ 0.5
GUACCGUUGGGGUCAUGGUAACGGGUCUCCCUCCUAAGGAGAAGACUGCGGGUUCGAGUCCUGUGCGGAACG [U3A C11G A14C C24G C62U A65G] | 0.595
GUACAGUUGGCGUAAUAGUAAUGCGUCUCCCUCCUAAGGAGAAGACUGCGGGUUCGAGUCCCGUAUGGAACG [U3A C5A G17A C22U C66U] | 0.531
GUACACUUGGUGUAGAGGUAACGCGGCUCCCUCCUAAGGAGAAGACUGCGGGUUCGAGUGUCGUACGGAACG [U3A C5A G6C C11U A15G U16A U26G C60G C61U] | ≤ 0.5
GUACGGUUGGCGUGAUGGUAACGAGUCUCCCUCCUAAGGAGAAGACUGCGCCUUCGAGUCCCGUACGGAACG [U3A C5G A14G C24A G51C G52C] | ≤ 0.5
GUAGCGUUAGGGUAAUGGUAACGCGUCUCCCUCCUAAGGAGAAGUCUGCGGGUUCGAGUCCCGUACGGAACG [U3A C4G G9A C11G A45U] | ≤ 0.5
GUAGCAUUGGCGUAAUGGUAACGCGGCUCCCUCCUAAGGAGAAGACUGCGGGUUCGAGUCCCGUAUGGAACG [U3A C4G G6A U26G C66U] | ≤ 0.5
GUACCGUUGGCGUAAUGGUAACGUGUCUCCCCCCUAAGGAGAAGACUGCGGGUUCGAGUCCCGUACGGAACG [U3A C24U U32C] | 0.513
GUACGGUUGGCGGAAUGGUAACGCGUCUCCCUCCUAAGGAGAAGAGUGCGGGUUCGAGUCCGGUACGGAUCG [U3A C5G U13G C46G C62G A70U] | ≤ 0.5

Variant | yeast fitness
GUACCGUUGGCGUAAUGGUAACGAGUCCCCCUCCUAAGGAGAAGACUGCGGGUUCGAGUCACGUACGGAACG [U3A C24A U28C C61A] | ≤ 0.5
GUACUGUUGGCGUAAUGGUAACGCGUCUCCCUCCUAAGGAGGAGAGUGCGGGUUCGAGUCCCGUACGGAACG [U3A C5U A42G C46G] | ≤ 0.5
GUACAGUUGGCGUAAUGGUAACGCGUCUCCCUCCUAAGGAGAAGACUGCGGGUUCGAGUCCCGUACGGAACG [U3A C5A] | 0.806
GUACCGUUGGCGUAAUGGUAACGGGUCUCCCUCCUAAGGAGAAGACUGCGGGUUCGUGUCCCGUACGGAACG [U3A C24G A57U] | ≤ 0.5
GUAUCGUUGGCGUAAUGGUAACGCGUCUCCCUCCUAAGGAGAAGACUGCGGGUUCGAGUCGCCUACGGAACG [U3A C4U C61G G63C] | ≤ 0.5
GUACCGUUGGGGUAAUGGUAACGCGUCACCCUCCUAAGGACAAGACUGCGGGUUCGACUCCCGUACGGAACG [U3A C11G U28A G41C G58C] | ≤ 0.5
GUAACGUCGGCGUAAUGGUAACGCGUCUGCCUCCUACGGAGAAGACUGCGGGUUCGAGUCCCGUACGGAACG [U3A C4A U8C C29G A37C] | 0.581
GUAUUGUUGGCGUAAUGGUAACGCGUCUCCCUCCUAAGGAGAAGACUGCGGGUUCGAGUCCCGUACGGAACG [U3A C4U C5U] | 0.594
GUACACUUGGCGUAGAGGUAACGCGUCUCCCUCCUAAGGAGAAGACUGGGGGUUCGAGUCCCGUACGGAACG [U3A C5A G6C A15G U16A C49G] | ≤ 0.5
GUACCGUUGGUGUAAUGGUAACGCGUCUCCCUCCCAAGGAGAAGACUGCGGGUUCGAGUCCCGUCCGGAACG [U3A C11U U35C A65C] | ≤ 0.5
GUAUCGUUGGCGUAAUGGUAACGCGUCUCCCUCCUAAGGAGAAGACUGCGGGUUCGAGUCCCGUACCGAACG [U3A C4U G67C] | 0.624
GUACUGUUGGCGUAAUGGUAACGCGUCUCCGUCCUAAGGAGAAGACUGCGGGUUCGGGUCCCGUACGGAACG [U3A C5U C31G A57G] | ≤ 0.5
GUAACGUUGGCGUAAUGCUAACGCGUCUCCCUCUUGAGGAGAAGACUGCGGGUUCGAGUCCCCUACGGAACG [U3A C4A G18C C34U A36G G63C] | ≤ 0.5
GUACCGUUGGGAUAAUGGUAAUGCGUCUCCCUCCUAAGGAGAAGACUGCGGGUUCGAGUCCCGUACGGAACG [U3A C11G G12A C22U] | ≤ 0.5
GUACCGUUGGCGUAAUGGUAACGUGUCUCCCUCCUAAGGAGAAGACUGCGGGAUCGAGUCCCGUACGGAACG [U3A C24U U53A] | 0.548
GUACCGUUGGCGUAAUGGUAACGGGUCUCCCUGCUAAGGAGAAGACUGCGGGUUUGAGUCCCGUACGGAACG [U3A C24G C33G C55U] | ≤ 0.5
GUACCGUUGGCGUAAUGGUAACGGGUCUACCUCCUAAGGAGAAGACUGCCGGUUCGCGUCCCGUAUGGAACG [U3A C24G C29A G50C A57C C66U] | ≤ 0.5
GUAACGUUGGCGUAAUGGUAUCGCGUCUCCCUCCUAAGGAGAAGACUGCGGGUUCCAAUCCCGUACGGAACG [U3A C4A A21U G56C G58A] | ≤ 0.5
GUACGGUUGGUGUAAUGGUAACGAGUCUCUCUCCUAAGGAGAAGACUGCGGGUUCGAGUCCCGUACGGAGCG [U3A C5G C11U C24A C30U A70G] | ≤ 0.5

From the RNAGym collection of RNA variant scans (doi:10.1126/science.aae0568)
